Structures are written as SMILES. The source made the active and inactive calls. No cut-off for these calls is given here.

Assay [1] has as its system HeLa. Briefly: Cell cycle arrest in human HeLa cells assessed as accumulation at S phase after 48 hrs at 5 uM. In kind it is functional. In a few lines: (§1)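 Cells seeded at 2 × 10^5 per well and incubated overnight before compound at 5 × 10^-6 M. After 24, 48 or 72 h, attached and floating cells were pooled, PBS-washed and fixed in 70% ethanol. RNase A (0.1 µg/µl, 37 °C, 15 min), then propidium iodide 1 µg/mL; flow cytometry of 20 000 events. Results given as percent of cells per phase; significance at p < 0.05.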

Assay [2] deals with HeLa. Briefly: Cell cycle arrest in human HeLa cells assessed as accumulation at G2/M phase after 48 hrs at 5 uM. In kind it is functional. A digest of the protocol:
as §1

Assay [3] deals with HeLa. As to the kind of experiment: Cell cycle arrest in human HeLa cells assessed as accumulation at Sub G1 phase after 72 hrs at 5 uM. In kind it is functional. In a few lines:
as §1

For assay [4], the system named is HeLa. As to the kind of experiment: Cell cycle arrest in human HeLa cells assessed as accumulation at G0/G1 phase after 72 hrs at 5 uM. In kind it is functional. A digest of the protocol: as §1
Assay [5] deals with DNA. As to the kind of experiment: Binding affinity to calf thymus DNA by thermal melting temperature assay. The conditions noted are these: Bos taurus. In kind it is nucleic-acid assay. In a few lines: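 ct-DNA (as phosphate concentration) in sodium cacodylate buffer pH 7.0, I = 0.05 mol dm-3. Compound/polynucleotide ratio r = 0.3. Absorbance at 260 nm followed against temperature, ligand absorbance subtracted. Tm taken as transition midpoint by first derivative or tangent method. ΔTm = Tm(complex) − Tm(free DNA), averaged over at least two runs, error ±0.5 °C.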

Assay [6] has as its system HEp-2. As to the kind of experiment: Antitumor activity against human Hep2 cells after 72 hrs by MTT assay. The conditions noted are these: HEp-2, 72 h. In kind it is functional, cell-based. In a few lines: (§2)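 Cells from ATCC grown as monolayers in DMEM with 10% FBS, 2 mM L-glutamine, penicillin/streptomycin, 5% CO2, 37 °C. Seeded on day 0 at 1 × 10^4/mL (2 × 10^4/mL for MCF-7). Five 10-fold dilutions (10^-8 to 10^-4 mol/L) added, then 72 h exposure. MTT read at 570 nm; percent growth vs time-zero and untreated controls. IC50 by linear regression; quadruplicates, three experiments.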
In general terms: Tetrazolium assays rely on reduction of a dye to a coloured formazan, in cell work by metabolically active cells.

The subject of assay [7] is HeLa. Briefly: Antitumor activity against human HeLa cells after 72 hrs by MTT assay. In kind it is functional, cell-based. In a few lines: as §2
In assay [8] the test system is MIA PaCa-2. As to the kind of experiment: Antitumor activity against human MiaPaCa2 cells after 72 hrs by MTT assay. In kind it is functional, cell-based. The conditions noted are these: MIA PaCa-2, 72 h. In a few lines: as §2
For assay [9], the system named is SW-620. As to the kind of experiment: Antitumor activity against human SW620 cells after 72 hrs by MTT assay. In kind it is functional, cell-based. The following applies: SW-620, 72 h. In a few lines: as §2
For assay [10], the system named is MCF7. As to the kind of experiment: Antitumor activity against human MCF7 cells after 72 hrs by MTT assay. The following applies: MCF7, 72 h. In kind it is functional, cell-based. In a few lines: as §2
A short description of assay [11]: Antiproliferative activity against human […] fibroblast after 72 hrs by MTT assay. In kind it is functional. In a few lines: as §2
Assay [12] concerns HeLa. As to the kind of experiment: Cell cycle arrest in human HeLa cells assessed as accumulation at Sub G1 phase after 24 hrs at 5 uM. In kind it is functional. In a few lines:
as §1

In assay [13] the test system is HeLa. As to the kind of experiment: Cell cycle arrest in human HeLa cells assessed as accumulation at G0/G1 phase after 24 hrs at 5 uM. In kind it is functional. A digest of the protocol: as §1
The test system of assay [14] is HeLa. Briefly: Cell cycle arrest in human HeLa cells assessed as accumulation at S phase after 24 hrs at 5 uM. In kind it is functional. A digest of the protocol:
as §1

In assay [15] the test system is HeLa. As to the kind of experiment: Cell cycle arrest in human HeLa cells assessed as accumulation at G2/M phase after 24 hrs at 5 uM. In kind it is functional. A digest of the protocol:
as §1

The subject of assay [16] is HeLa. As to the kind of experiment: Cell cycle arrest in human HeLa cells assessed as accumulation at Sub G1 phase after 48 hrs at 5 uM. In kind it is functional. A digest of the protocol:
as §1

In assay [17] the test system is HeLa. Briefly: Cell cycle arrest in human HeLa cells assessed as accumulation at G0/G1 phase after 48 hrs at 5 uM. In kind it is functional. In a few lines: as §1
In assay [18] the test system is HeLa. As to the kind of experiment: Cell cycle arrest in human HeLa cells assessed as accumulation at S phase after 72 hrs at 5 uM. In kind it is functional. A digest of the protocol:
as §1

Assay [19] concerns HeLa. Briefly: Cell cycle arrest in human HeLa cells assessed as accumulation at G2/M phase after 72 hrs at 5 uM. In kind it is functional. A digest of the protocol: as §1
In assay [20] the test system is SW-620. As to the kind of experiment: Cell cycle arrest in human SW620 cells assessed as accumulation at Sub G1 phase after 24 hrs at 5 uM. In kind it is functional. In a few lines: as §1
Assay [21] deals with SW-620. Briefly: Cell cycle arrest in human SW620 cells assessed as accumulation at G1/G0 phase after 24 hrs at 5 uM. In kind it is functional. In a few lines: as §1
The subject of assay [22] is SW-620. As to the kind of experiment: Cell cycle arrest in human SW620 cells assessed as accumulation at S phase after 24 hrs at 5 uM. In kind it is functional. In a few lines: as §1
The test system of assay [23] is SW-620. Briefly: Cell cycle arrest in human SW620 cells assessed as accumulation at G2/M phase after 24 hrs at 5 uM. In kind it is functional. A digest of the protocol: as §1
In assay [24] the test system is SW-620. As to the kind of experiment: Cell cycle arrest in human SW620 cells assessed as accumulation at Sub G1 phase after 48 hrs at 5 uM. In kind it is functional. In a few lines: as §1
The test system of assay [25] is SW-620. Briefly: Cell cycle arrest in human SW620 cells assessed as accumulation at G1/G0 phase after 48 hrs at 5 uM. In kind it is functional. A digest of the protocol: as §1
The subject of assay [26] is SW-620. Briefly: Cell cycle arrest in human SW620 cells assessed as accumulation at S phase after 48 hrs at 5 uM. In kind it is functional. In a few lines: as §1
Assay [27] relates to SW-620. As to the kind of experiment: Cell cycle arrest in human SW620 cells assessed as accumulation at G2/M phase after 48 hrs at 5 uM. In kind it is functional. In a few lines: as §1
Assay [28] concerns SW-620. As to the kind of experiment: Cell cycle arrest in human SW620 cells assessed as accumulation at Sub G1 phase after 72 hrs at 5 uM. In kind it is functional. A digest of the protocol:
as §1

Assay [29] concerns SW-620. Briefly: Cell cycle arrest in human SW620 cells assessed as accumulation at G1/G0 phase after 72 hrs at 5 uM. In kind it is functional. A digest of the protocol:
as §1

The test system of assay [30] is SW-620. As to the kind of experiment: Cell cycle arrest in human SW620 cells assessed as accumulation at S phase after 72 hrs at 5 uM. In kind it is functional. A digest of the protocol: as §1
Assay [31] relates to SW-620. As to the kind of experiment: Cell cycle arrest in human SW620 cells assessed as accumulation at G2/M phase after 72 hrs at 5 uM. In kind it is functional. In a few lines: as §1
For assay [32], the species on record is Homo sapiens. As to the kind of experiment: Inhibition of Topoisomerase 2-mediated pRYG DNA relaxation activity. A digest of the protocol:
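Supercoiled pRYG plasmid with 8 units purified topo II in assay buffer. Test compound or etoposide added as 2 µL of a 1 mM stock per 20 µL reaction. Incubation 37 °C for 30 min; stopped with SDS, then proteinase K (50 µg/mL, 37 °C, 15 min). Gel electrophoresis, post-stained with ethidium bromide 0.5 µg/mL, UV imaging of supercoiled-to-relaxed conversion.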

For the compound `Cl.N=C(NN1CCOCC1)c1ccc2nc3ccc4ccccc4n3c2c1`, the Activity in [1] is 37%; in [2], 27%; in assay [3] it was 2%; in assay [4], 25%; in assay [12], 3%; in assay [13] it was 36%. Besides, the Activity turned out to be 30% in assay [14]; 34% in assay [15]; 2% in [16]; 36% in assay [17]; 39% in assay [18]; 35% in assay [19]. In assay [5], the ΔTm (in general, the shift of the melting midpoint relative to a reference) stood at 3.2 °C. Besides, the IC50 (commonly the midpoint of a concentration-inhibition curve) in assay [6] was determined as 2000 nM; in assay [7], 3000 nM; in assay [8] it was 2000 nM; in [9], 2000 nM; in [10], 4000 nM; in assay [11], 4000 nM.
As for `Cl.c1ccc2c(c1)ccc1nc3ccc(C4=NCCN4)cc3n12`, the Activity was 36% in assay [1]; 32% in assay [2]; 3% in assay [3]; 28% in assay [4]; 2% in assay [12]; 32% in [13]. The Activity in assay [14] came out at 42%; in assay [15], 26%; in assay [16] it was 2%; in [17] it was 34%; in assay [18], 32%; in [19], 40%. For the same compound, the Activity worked out at 3% in [20]; 12% in [21]; 39% in assay [22]; 49% in assay [23]; 12% in assay [24]; 25% in assay [25]. The Activity was determined as 26% in [26]; 49% in [27]; 13% in assay [28]; 30% in assay [29]; 17% in assay [30]; 54% in [31]. Besides, the ΔTm in assay [5] came out at 4.9 °C. Also, the IC50 in assay [6] was determined as 2000 nM; in [7] it was 2000 nM; in [8], 1000 nM; in [9] it was 400 nM; in assay [10] it was 2000 nM; in assay [11] it was 2000 nM. Besides, the result in assay [32] was Active.
Take `C(=C/c1nc2ccc(C3=NCCN3)cc2[nH]1)/c1ccccc1.Cl`: the ΔTm in assay [5] turned out to be 1 °C. The IC50 in [6] was 27000 nM; in [7], 35000 nM; in assay [8] it was 25000 nM; in [9], 45000 nM; in [10] it was 17000 nM; in assay [11] it was 99000 nM. The Activity is 0.5% in [20]; 36% in assay [21]; 45% in assay [22]; 19% in [23]; 1% in assay [24]; 46% in assay [25]. In addition, the Activity in assay [26] came to 39%; in assay [27], 15%; in [28] it was 0.8%; in assay [29], 49%; in assay [30], 30%; in assay [31] it was 21%. Further, the result in [32] was Active.

(Values after ChEMBL document CHEMBL1138229, “Novel cyano- and amidino-substituted derivatives of styryl-2-benzimidazoles and benzimidazo[1,2-a]quinolines. Synthesis, photochemical synthesis, DNA binding, and antitumor evaluation, part 3” (J Med Chem, 2007).)
